# Results gathered from unrelated publications.
# Organism: Candida albicans
SMILES,assay,test system,setting,endpoint,value
O=C(Cc1cc(O)c(O)c(O)c1)NCCCCCCCC[P+](c1ccccc1)(c1ccccc1)c1ccccc1.[Br-],"microbial growth, broth dilution",ATCC90028,24 h,MIC,> 32 µg/mL
O=C(O)c1cn(C2CC2)c2cc(N3CCNCC3)c(F)cc2c1=O,"microbial growth, broth dilution",,,MIC,12.5 µM
C#CCCCCCCCCC=CCC(O)CC(O)CO (stereo not shown),"microbial growth, broth dilution",ATCC90028,,IC50,> 8 µg/mL
O=C(CCCCCCCCCC[P+](c1ccccc1)(c1ccccc1)c1ccccc1)Nc1ccc(O)c(O)c1.[Br-],"microbial growth, broth dilution",ATCC90028,24 h,MIC,32 µg/mL
C[C@@H]1[C@H](O)[C@@H](C)/C=C/C=C/C=C/C=C/C=C/C=C/C=C/[C@H](O[C@@H]2O[C@H](C)[C@@H](O)[C@H](N)[C@@H]2O)C[C@@H]2O[C@](O)(C[C@@H](O)C[C@@H](O)[C@H](O)CC[C@@H](O)C[C@@H](O)CC(=O)O[C@H]1C)C[C@H](O)[C@H]2C(=O)O,microbial killing,ATCC90028,,MFC,2.5 µg/mL
C[C@@H]1[C@H](O)[C@@H](C)/C=C/C=C/C=C/C=C/C=C/C=C/C=C/[C@H](O[C@@H]2O[C@H](C)[C@@H](O)[C@H](N)[C@@H]2O)C[C@@H]2O[C@](O)(C[C@@H](O)C[C@@H](O)[C@H](O)CC[C@@H](O)C[C@@H](O)CC(=O)O[C@H]1C)C[C@H](O)[C@H]2C(=O)O,microbial growth,,1000 µg/mL,inhibition zone,21 mm
C[C@@H]1[C@H](O)[C@@H](C)/C=C/C=C/C=C/C=C/C=C/C=C/C=C/[C@H](O[C@@H]2O[C@H](C)[C@@H](O)[C@H](N)[C@@H]2O)C[C@@H]2O[C@](O)(C[C@@H](O)C[C@@H](O)[C@H](O)CC[C@@H](O)C[C@@H](O)CC(=O)O[C@H]1C)C[C@H](O)[C@H]2C(=O)O,microbial growth,ATCC90028,,IC50,0.3 µM
Cc1cc(N)c2ccccc2[n+]1CCCCCCCCCC[n+]1c(C)cc(N)c2ccccc21,"microbial growth, disc diffusion",,50 µg/disc,inhibition zone,13 mm
C#CCCCCCCCCCCCC(O)CC(O)CO (stereo not shown),"microbial growth, broth dilution",ATCC90028,,IC50,> 200 µg/mL
Clc1ccccc1C(c1ccccc1)(c1ccccc1)n1ccnc1,"microbial growth, disc diffusion",,100 µg/mL,inhibition zone,21 mm
CCCCCCCOc1c(OC)cc(NC(C)CCCN)c2nc(C(C)(C)C)ccc12 (stereo not shown),microbial killing,ATCC90028,,MFC,10 µg/mL
C[C@@H]1[C@H](O)[C@@H](C)/C=C/C=C/C=C/C=C/C=C/C=C/C=C/[C@H](O[C@@H]2O[C@H](C)[C@@H](O)[C@H](N)[C@@H]2O)C[C@@H]2O[C@](O)(C[C@@H](O)C[C@@H](O)[C@H](O)CC[C@@H](O)C[C@@H](O)CC(=O)O[C@H]1C)C[C@H](O)[C@H]2C(=O)O,"microbial growth, broth dilution",ATCC90028,,IC50,0.27 µg/mL
C[C@@H]1[C@H](O)[C@@H](C)/C=C/C=C/C=C/C=C/C=C/C=C/C=C/[C@H](O[C@@H]2O[C@H](C)[C@@H](O)[C@H](N)[C@@H]2O)C[C@@H]2O[C@](O)(C[C@@H](O)C[C@@H](O)[C@H](O)CC[C@@H](O)C[C@@H](O)CC(=O)O[C@H]1C)C[C@H](O)[C@H]2C(=O)O,"microbial growth, disc diffusion",,35 µg/disc,inhibition zone,11 mm
